Results from ChEMBL document CHEMBL1140702, “New celecoxib derivatives as anti-inflammatory agents” (J Med Chem, 2008).

What was measured:
Rattus norvegicus [1] = experiment: Antiinflammatory activity in Wistar rat assessed as inhibition of carrageenan-induced paw edema at 10 mg/kg, po after 4 hrs relative to celecoxib; format: functional; settings: for inhibition in vivo at 10 mg/kg: Rattus norvegicus, Wistar, po, 4 h
Method in brief: (§1)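 Male Wistar rats (140–150 g; n = 6–12/group) given 50 µL of 1% carrageenan subcutaneously into the right hind paw subplantar region. Oral test doses. Edema is the pre- versus post-treatment volume difference (mL), read by water-displacement plethysmometer.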

Rattus norvegicus [2] = experiment: Antiinflammatory activity in Wistar rat assessed as inhibition of carrageenan-induced paw edema at 10 mg/kg, po after 6 hrs relative to celecoxib; format: functional; settings: for inhibition in vivo at 10 mg/kg: Rattus norvegicus, Wistar, po, 6 h; method in brief: as §1
Rattus norvegicus [3] = experiment: Antiinflammatory activity in Wistar rat assessed as inhibition of carrageenan-induced paw edema at 10 mg/kg, po after 7 hrs relative to celecoxib; format: functional; settings: for inhibition in vivo at 10 mg/kg: Rattus norvegicus, Wistar, po, 7 h; method in brief: as §1
Rattus norvegicus [4] = experiment: Antiinflammatory activity in Wistar rat assessed as inhibition of carrageenan-induced paw edema after 4 hrs; format: functional
Rattus norvegicus [5] = experiment: Analgesic activity in acute model Wistar rat assessed as reversal of carrageenan-induced hind paw edema at 10 mg/kg, po after 60 mins by mechanical hyperalgesia test relative to celecoxib; format: functional
Method in brief: (§2)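 Randall-Selitto test: male Wistar rats (140–190 g; n = 8–12/group), carrageenan injected subcutaneously in the subplantar right hind paw. Basal paw-withdrawal pressure threshold (g) measured before carrageenan, then after oral dosing at 30, 60, 120 and 180 min. Maximal threshold reduction develops 2–3 h post-injection. Analgesia expressed as % reversal of hyperalgesia.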

Rattus norvegicus [6] = experiment: Analgesic activity in acute model Wistar rat assessed as reversal of carrageenan-induced hind paw edema at 10 mg/kg, po after 120 mins by mechanical hyperalgesia test relative to celecoxib; format: functional; method in brief: as §2
Rattus norvegicus [7] = experiment: Analgesic activity in acute model Wistar rat assessed as reversal of carrageenan-induced hind paw edema at 10 mg/kg, po after 180 mins by mechanical hyperalgesia test relative to celecoxib; format: functional; method in brief: as §2
Rattus norvegicus [8] = experiment: Analgesic activity in acute model Wistar rat assessed as reversal of carrageenan-induced hind paw edema at 30 mg/kg, po after 60 mins by mechanical hyperalgesia test relative to celecoxib; format: functional; method in brief: as §2
Rattus norvegicus [9] = experiment: Effect on acetic acid-induced chronic gastric ulcer Wistar rat assessed as area of ulcer at 30 mg/kg, po; format: functional, Stomach
Method in brief: (§3)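 Chronic ulcer (Okabe method): under ether anesthesia, male Wistar rats (150–170 g) had 0.05 mL 20% acetic acid injected into the submucosa of the anterior glandular stomach wall via laparotomy. Oral dosing with methylcellulose vehicle control. Killed after 12 days. Ulcer area taken as length × width (mm²); body-weight change recorded.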

Rattus norvegicus [10] = experiment: Inhibition of ethanol-induced gastric mucosal damage in Wistar rat assessed as ulcer index at 30 mg/kg, po; format: functional, Gastric mucosa
Method in brief: (§4)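 After 24 h fasting, male Wistar rats (140–160 g; n = 10) received oral 0.5 mL acidified ethanol (98% ethanol in 200 mmol/l HCl), with oral test doses and methylcellulose vehicle. Stomachs removed 1 h later and scored blind on a 0–4 scale. Lesion index = lesion number × severity. % inhibition calculated against control lesion index.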

Rattus norvegicus [11] = experiment: Inhibition of ethanol-induced gastric mucosal damage in Wistar rat assessed as ulcer index at 15 mg/kg, po; format: functional, Gastric mucosa; method in brief: as §4
Rattus norvegicus [12] = experiment: Inhibition of ethanol-induced gastric mucosal damage in Wistar rat assessed as ulcer index at 60 mg/kg, po; format: functional, Gastric mucosa; method in brief: as §4
Rattus norvegicus [13] = experiment: Analgesic activity in acute model Wistar rat assessed as reversal of carrageenan-induced hind paw edema at 30 mg/kg, po after 120 mins by mechanical hyperalgesia test relative to celecoxib; format: functional; method in brief: as §2
Rattus norvegicus [14] = experiment: Analgesic activity in acute model Wistar rat assessed as reversal of carrageenan-induced hind paw edema at 30 mg/kg, po after 180 mins by mechanical hyperalgesia test relative to celecoxib; format: functional; method in brief: as §2
Rattus norvegicus [15] = experiment: Analgesic activity in chronic model Wistar rat assessed as reversal of carrageenan-induced hind paw edema at 10 mg/kg, po after 60 mins by mechanical hyperalgesia test relative to celecoxib; format: functional; method in brief: as §2
Rattus norvegicus [16] = experiment: Analgesic activity in chronic model Wistar rat assessed as reversal of carrageenan-induced hind paw edema at 10 mg/kg, po after 30 mins by mechanical hyperalgesia test relative to celecoxib; format: functional; method in brief: as §2
Rattus norvegicus [17] = experiment: Analgesic activity in chronic model Wistar rat assessed as reversal of carrageenan-induced hind paw edema at 10 mg/kg, po after 120 mins by mechanical hyperalgesia test relative to celecoxib; format: functional; method in brief: as §2
Rattus norvegicus [18] = experiment: Analgesic activity in chronic model Wistar rat assessed as reversal of carrageenan-induced hind paw edema at 10 mg/kg, po after 180 mins by mechanical hyperalgesia test relative to celecoxib; format: functional; method in brief: as §2
Rattus norvegicus [19] = experiment: Analgesic activity in chronic model Wistar rat assessed as reversal of carrageenan-induced hind paw edema at 30 mg/kg, po after 30 mins by mechanical hyperalgesia test relative to celecoxib; format: functional; method in brief: as §2
Rattus norvegicus [20] = experiment: Analgesic activity in chronic model Wistar rat assessed as reversal of carrageenan-induced hind paw edema at 30 mg/kg, po after 60 mins by mechanical hyperalgesia test relative to celecoxib; format: functional; method in brief: as §2
Rattus norvegicus [21] = experiment: Analgesic activity in chronic model Wistar rat assessed as reversal of carrageenan-induced hind paw edema at 30 mg/kg, po after 120 mins by mechanical hyperalgesia test relative to celecoxib; format: functional; method in brief: as §2
Rattus norvegicus [22] = experiment: Analgesic activity in chronic model Wistar rat assessed as reversal of carrageenan-induced hind paw edema at 30 mg/kg, po after 180 mins by mechanical hyperalgesia test relative to celecoxib; format: functional; method in brief: as §2
Rattus norvegicus [23] = experiment: Inhibition of ethanol-induced gastric mucosal damage in Wistar rat at 30 mg/kg, po; format: functional; settings: Gastric mucosa; method in brief: as §4
Rattus norvegicus [24] = experiment: Inhibition of ethanol-induced gastric mucosal damage in Wistar rat at 15 mg/kg, po; format: functional; settings: Gastric mucosa; method in brief: as §4
Rattus norvegicus [25] = experiment: Inhibition of ethanol-induced gastric mucosal damage in Wistar rat at 60 mg/kg, po; format: functional; settings: Gastric mucosa; method in brief: as §4
Rattus norvegicus [26] = experiment: Increase in body weight in acetic acid-induced chronic gastric ulcer Wistar rat at 30 mg/kg, po; format: functional, Stomach; method in brief: as §3
Rattus norvegicus [27] = experiment: Antiinflammatory activity in Wistar rat assessed as inhibition of carrageenan-induced paw edema
Rattus norvegicus [28] = experiment: Effect on acetic acid-induced chronic gastric ulcer Wistar rat assessed as area of ulcer at 2.0 mg/kg, po; format: functional, Stomach; method in brief: as §3
Rattus norvegicus [29] = experiment: Increase in body weight in acetic acid-induced chronic gastric ulcer Wistar rat at 2.0 mg/kg, po; format: functional, Stomach; method in brief: as §3

## CCOC(=O)CONS(=O)(=O)c1ccc(-n2nc(C(F)(F)F)cc2-c2ccc(C)cc2)cc1
Rattus norvegicus [1]
  inhibition in vivo at 10 mg/kg: 13.3%
Rattus norvegicus [2]
  inhibition in vivo at 10 mg/kg: 23.1%
Rattus norvegicus [3]
  inhibition in vivo at 10 mg/kg: 20.6%

## Cc1ccc(-c2cc(C(F)(F)F)nn2-c2ccc(S(=O)(=O)NOC(C)C(=O)O)cc2)cc1 (racemic; 21)
Rattus norvegicus [1]
  inhibition in vivo at 10 mg/kg: 38.4%
Rattus norvegicus [2]
  inhibition in vivo at 10 mg/kg: 21.8%
Rattus norvegicus [3]
  inhibition in vivo at 10 mg/kg: 16.2%

## Cc1ccc(-c2cc(C(F)(F)F)nn2-c2ccc(S(=O)(=O)NOCCC(=O)[O-])cc2)cc1.[Na+]
Rattus norvegicus [1]
  inhibition in vivo at 10 mg/kg: 32%
Rattus norvegicus [2]
  Inhibition: 33.9%
Rattus norvegicus [3]
  Inhibition: 24.9%

## Cc1ccc(-c2cc(C(F)(F)F)nn2-c2ccc(S(=O)(=O)NO[C@@H](C)C(=O)O)cc2)cc1
Rattus norvegicus [1]
  inhibition in vivo at 10 mg/kg: 0.9%
Rattus norvegicus [2]
  inhibition in vivo at 10 mg/kg: -9.3%
Rattus norvegicus [3]
  inhibition in vivo at 10 mg/kg: -6.3%

## CCOC(=O)C(C)ONS(=O)(=O)c1ccc(-n2nc(C(F)(F)F)cc2-c2ccc(C)cc2)cc1 (racemic)
Rattus norvegicus [1]
  inhibition in vivo at 10 mg/kg: 23.5%
Rattus norvegicus [2]
  inhibition in vivo at 10 mg/kg: 15.7%
Rattus norvegicus [3]
  inhibition in vivo at 10 mg/kg: 7.3%

## Cc1ccc(-c2cc(C(F)(F)F)nn2-c2ccc(S(=O)(=O)NOCC(=O)O)cc2)cc1 [listing 1 of 2 here]
Rattus norvegicus [1]
  inhibition in vivo at 10 mg/kg: 26%
Rattus norvegicus [2]
  inhibition in vivo at 10 mg/kg: 33.2%
Rattus norvegicus [3]
  inhibition in vivo at 10 mg/kg: 24.7%

## Cc1ccc(-c2cc(C(F)(F)F)nn2-c2ccc(S(=O)(=O)NOCCC(=O)O)cc2)cc1
Rattus norvegicus [1]
  Inhibition: 23.6%
Rattus norvegicus [2]
  Inhibition: 12.8%
Rattus norvegicus [3]
  Inhibition: 11.9%

## Cc1ccc(-c2cc(C(F)(F)F)nn2-c2ccc(S(=O)(=O)NOC(C)C(=O)O)cc2)cc1 (racemic; 16)
Rattus norvegicus [1]
  Inhibition: 41%
Rattus norvegicus [2]
  Inhibition: 31.1%
Rattus norvegicus [3]
  Inhibition: 17.9%
Rattus norvegicus [4]
  ED30: 5.7 mg/kg
Rattus norvegicus [5]
  Activity: 24%
Rattus norvegicus [6]
  Activity: 30%
Rattus norvegicus [7]
  Activity: 15%
Rattus norvegicus [8]
  Activity: 89%
Rattus norvegicus [9]
  Activity: 2.4 mm2
Rattus norvegicus [10]
  UI: 35
Rattus norvegicus [11]
  UI: 43
Rattus norvegicus [12]
  UI: 15.8
Rattus norvegicus [13]
  Activity: 59%
Rattus norvegicus [14]
  Activity: 35%
Rattus norvegicus [15]
  Activity: 22%
Rattus norvegicus [16]
  Activity: 23%
Rattus norvegicus [17]
  Activity: 28%
Rattus norvegicus [18]
  Activity: 20%
Rattus norvegicus [19]
  Activity: 42%
Rattus norvegicus [20]
  Activity: 54%
Rattus norvegicus [21]
  Activity: 34%
Rattus norvegicus [22]
  Activity: 19%
Rattus norvegicus [23]
  inhibition in vivo at 30 mg/kg: 43%
Rattus norvegicus [24]
  inhibition in vivo at 15 mg/kg: 35%
Rattus norvegicus [25]
  inhibition in vivo at 60 mg/kg: 76%
Rattus norvegicus [26]
  Activity: 43 g
Rattus norvegicus [27]
  ED30: 8.4 mg/kg

## Cc1ccc(-c2cc(C(F)(F)F)nn2-c2ccc(S(=O)(=O)NOCC(=O)O)cc2)cc1 [listing 2 of 2 here]
Rattus norvegicus [1]
  Inhibition: 13.1%
Rattus norvegicus [2]
  Inhibition: 21.3%
Rattus norvegicus [3]
  Inhibition: 17.1%

## COc1ccc2c(c1)c(CC(=O)O)c(C)n2C(=O)c1ccc(Cl)cc1 [INDOMETHACIN]
Rattus norvegicus [28]
  Activity: 39 mm2
Rattus norvegicus [29]
  Activity: 2 g

## Cc1ccc(-c2cc(C(F)(F)F)nn2-c2ccc(S(=O)(=O)NO[C@H](C)C(=O)O)cc2)cc1
Rattus norvegicus [1]
  inhibition in vivo at 10 mg/kg: 18.4%
Rattus norvegicus [2]
  inhibition in vivo at 10 mg/kg: 15.3%
Rattus norvegicus [3]
  inhibition in vivo at 10 mg/kg: 6.7%

## Cc1ccc(-c2cc(C(F)(F)F)nn2-c2ccc(S(N)(=O)=O)cc2)cc1 [CELECOXIB]
Rattus norvegicus [1]
  inhibition in vivo at 10 mg/kg: 24.2%
Rattus norvegicus [2]
  inhibition in vivo at 10 mg/kg: 18.6%
Rattus norvegicus [3]
  inhibition in vivo at 10 mg/kg: 12.3%
Rattus norvegicus [4]
  ED30: 23 mg/kg
Rattus norvegicus [5]
  Activity: 0%
Rattus norvegicus [6]
  Activity: 0%
Rattus norvegicus [7]
  Activity: 0%
Rattus norvegicus [8]
  Activity: 24%
Rattus norvegicus [9]
  Activity: 8.2 mm2
Rattus norvegicus [10]
  UI: 49.4
Rattus norvegicus [11]
  UI: 80.6
Rattus norvegicus [12]
  UI: 44.4
Rattus norvegicus [13]
  Activity: 3%
Rattus norvegicus [14]
  Activity: 0%
Rattus norvegicus [15]
  Activity: 17%
Rattus norvegicus [16]
  Activity: 24%
Rattus norvegicus [17]
  Activity: 0%
Rattus norvegicus [18]
  Activity: 0%
Rattus norvegicus [19]
  Activity: 54%
Rattus norvegicus [20]
  Activity: 34%
Rattus norvegicus [21]
  Activity: 34%
Rattus norvegicus [22]
  Activity: 26%
Rattus norvegicus [23]
  inhibition in vivo at 30 mg/kg: 19%
Rattus norvegicus [24]
  inhibition in vivo at 15 mg/kg: 18%
Rattus norvegicus [25]
  inhibition in vivo at 60 mg/kg: 55%
Rattus norvegicus [26]
  Activity: 32 g
Rattus norvegicus [27]
  ED30: > 30 mg/kg
